Screens: PubChem, SRMLSC
This excerpt belongs to a sample that is enriched for hits.
PTEN del growth – growth suppressors of cells with PTEN tumor suppressor deletion | HCT116 PTEN-null viability, CellTiter-Glo, 60 h; active compounds read low | viability, % at 10 µM | 1.2% of 140,000 active | AID 827;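 active = viability at or below a set limit, 4 SD under the median of all tested compounds, cut at about 3.7% in these data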;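 also: PTEN knockout HCT116 line with beta catenin targeted HCT116 as companion control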
H69AR growth 86K – blocks growth of human H69AR lung tumor cells; H69AR lung tumor viability, ATP luminescence, 72 h; active compounds read low; 6% of 85,000 active; viability, % at 10 µM; AID 598;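 active = viability at or below 40%; inactive = viability above 40%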;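 also: multidrug resistant small cell line overexpressing MRP-1 efflux transporter; 100% = mean luminescence of untreated control wells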
Lung fibro prol – blocks proliferation of human lung fibroblasts. viability, % at 10 µM. AID 719. 1.1% of 85,000 active. LL 47 human lung fibroblast viability, ATP luminescence; active compounds read low;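 active = viability at or below 50% in the single dose screen; inactive = viability above 50%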;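 also: compound exposure lasted 72 h before the ATP readout; 100% = median luminescence of untreated cell-only wells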
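Test system: LL 47 human lung fibroblasts; Quantity: 1,150 cells/well; Buffer or medium: IMEM plus 15% FBS; Dosing: tenfold compound dosing solution, DMSO at 0.1%; Timing: overnight cell rest, 72 h compound treatment at 37 °C; Detection: ATP-based CellTiter-Glo luminescent readout; Read-out basis: viability percentage against median untreated-cell control; Controls: cell-only wells, no compound.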
HUVEC prolif 384 – blocks proliferation of human endothelial cells; HUVEC proliferation, CellTiter-Glo luminescence, 72 h; active compounds read low; viability, % at 10 µM (by protocol); 1.1% of 86,000 active; AID 648;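 active = viability at or below 30%; inactive = viability above 30%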;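 also: 100% = median luminescence of DMSO-only cell control wells on each plate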
HCT116 bCat-KO – beta-catenin-lacking colon tumor cell growth suppression | AID 818 | 1.5% of 140,000 active | viability, % at 10 µM | HCT116 beta-catenin knockout viability, CellTiter-Glo, 60 h; active compounds read low;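 active = viability at or under a set limit, the compound median less 4 SD, cut at about 6% in these data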;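 also: 0% = Hyamine 1622 control at 20 µM and 100% = untreated cell control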
An asterisk follows results filed as active; nt = no result shown.

SMILES | PTEN del growth | H69AR growth 86K | Lung fibro prol | HUVEC prolif 384 | HCT116 bCat-KO
O=C(CCSc1nnc(-c2ccncc2)o1)Nc1cccc2ccccc12 | 73 | 37* | 88 | 90 | 75
CCc1c(C)c(C#N)c2nc3ccccc3n2c1NCCN(C)C | 102 | 50 | 104 | 103 | 89
O=C(N/N=C/c1cccc(OC(=O)c2ccco2)c1)c1ccc(F)cc1 | 96 | nt | nt | nt | 103
O=C(CNc1ccc(C(F)(F)F)cc1[N+](=O)[O-])OCC(=O)c1ccccc1 | 89 | 93 | 95 | 98 | 103
Cc1nc2cc(-c3cccc(F)c3)nn2c(N2CCN(C(=O)c3ccco3)CC2)c1C | 63 | nt | nt | nt | 77
COCCCNc1ncnc2c1cnn2-c1ccc(C)cc1C | 95 | nt | nt | nt | 98
Cc1cc(C)cc(Nc2cc(=O)n(C3CCCCC3)c(=O)[nH]2)c1 | 75 | 39* | 89 | 73 | 77
Cn1cc(-c2nnc(-c3ccccc3)o2)c2ccccc21 | 82 | 54 | 59 | 18* | 84
COc1cc(N(C(=O)Cc2cccs2)C(C(=O)NC2CCCCC2)c2ccc(C)cc2)ccc1-n1cnnn1 (stereo not drawn) | 1.4* | nt | nt | nt | 15
O=C(C(Sc1ccccc1)c1ccccc1)N1CCOCC1 (stereo not drawn) | 94 | nt | nt | nt | 88
Cc1ccc(NC(=O)CN(C)C(=O)COc2c(Cl)cc(Cl)c3ccc(C)nc23)cc1 | 83 | nt | nt | nt | 74
COc1cccc(-c2nc(NCC3CCCO3)c3ccccc3n2)c1O (stereo not drawn) | 14 | 32* | 84 | 72 | 15
O=C1CC(c2ccco2)CC(O)=C1C=Nc1cc(Cl)ccc1O (stereo not drawn) | 88 | 5.3* | 99 | 77 | 81
CCN(CC)S(=O)(=O)c1cccc(C(=O)Nc2cccc(C)c2)c1 | 48 | 25* | 102 | 92 | 33
COc1ccc(-c2cc(-c3ccccc3O)[nH]n2)cc1OC | 52 | 59 | 79 | 52 | 57
Cc1cccc(C(=O)Nc2ccc(C(=O)/C=C/c3cccnc3)cc2)c1 | 1.6* | nt | nt | nt | 1.4*
CC(C)(C)/C(O)=C(/C#N)c1nc2ccccc2[nH]1 | 89 | 83 | 94 | 99 | 88
COc1ccc(C)cc1Nc1cc(C)nc2nc(C)nn12 | 56 | 25* | 89 | 77 | 58
CCSc1ncnc2c1oc1ccccc12 | 108 | 87 | 99 | 94 | 107
NNc1nc(-c2ccccc2)cc(-c2ccccc2O)n1 | 38 | nt | nt | nt | 33
COc1cccc(C2C3=C(N=c4s/c(=C\c5cccc(O)c5)c(=O)n42)c2ccccc2CC3)c1OC (stereo not drawn) | 1.7* | nt | nt | nt | 2.4*
O=C(COc1ncnc2c(Cl)cc(Cl)cc12)Nc1cc([N+](=O)[O-])ccc1Cl | 88 | nt | nt | nt | 92
O=C(/C=C/c1ccoc1)c1ccccc1O | 78 | nt | nt | nt | 78
O=C(CNC(=O)c1cccc(OC(F)F)c1)OCc1cc(=O)n2cc(Br)ccc2n1 | 88 | nt | nt | nt | 89
O=C(CSCCSCC(=O)c1ccco1)c1ccco1 | 104 | 85 | 94 | 87 | 101
SMILES | PTEN del growth | H69AR growth 86K | Lung fibro prol | HUVEC prolif 384 | HCT116 bCat-KO
COc1ccc(OC)c(NC(=O)C(=O)NNC(=O)c2cccs2)c1 | 93 | nt | nt | nt | 90
Cc1ccc2nc(NC(=O)c3ccc(-c4nc5ccccc5s4)s3)sc2c1 | 2.5* | nt | nt | nt | 4.7*
CC(C)c1ccc(S(=O)(=O)/N=C2/C=C(Sc3ncn[nH]3)C(=O)c3ccccc32)cc1 | 11 | nt | nt | nt | 2.1*
COc1ccccc1CNC(=O)c1cc2c(=O)n(C)c3ccccc3c2n1C | nt | 26* | 91 | 51 | nt
Cc1ccc(-c2noc(CCC(=O)NCCCN3CCN(c4ccc(F)cc4)CC3)n2)cc1 | 9 | 27* | 58 | 75 | 12
Cc1ccc2c(c1)c1c(n2CC(O)Cn2c(C)nc3ccccc32)CCCC1 (stereo not drawn) | 70 | 1.5* | 90 | 11* | 54
COc1ccc2nc(NC(C)=O)sc2c1 | 93 | 105 | 98 | 108 | 88
O=C(OCn1ncc(Br)c(Br)c1=O)c1ccc(F)cc1 | 0.6* | 1.8* | 1.9* | 2.3* | 0.8*
Cc1cc(C)c(C)c(S(=O)(=O)N2CCN(C(=O)c3cc(=O)[nH]c4ccccc34)CC2)c1C | 34 | 12* | 92 | 65 | 40
CCCNC(=O)N1CCN(S(=O)(=O)c2ccc(C)c(C)c2)CC1 | nt | 96 | 105 | 107 | nt
O=C(CCC(=O)c1ccc(F)cc1)Nc1cccc(S(=O)(=O)Nc2cccc(Cl)c2)c1 | 77 | nt | nt | nt | 75
COc1ccc(NC(=O)/C(Cl)=C(/Cl)S(=O)Cc2ccccc2)cn1 (stereo not drawn) | 1.5* | 1.7* | 1.2* | 2.2* | 1.5*
COC(=O)c1ccc2c(=O)[nH]c(CN3c4ccccc4CC3C)nc2c1 (stereo not drawn) | 92 | 51 | 100 | 84 | 96
CCOC(=O)c1c(-c2ccccc2)oc2cc(CN(C)C)c(O)c(CN(C)C)c12 | nt | 10* | 94 | 9.3* | nt
CCOC(=O)c1ccccc1Nc1cn(C(C)=O)c2ccccc12 | 15 | 23* | 46* | 58 | 10
COc1cccc(N2CCN(Cc3coc4c(Cl)cc(Cl)cc4c3=O)CC2)c1 | nt | 93 | 93 | 98 | nt
CCn1c(=O)c(C(=O)Nc2cnccn2)c(O)c2ccccc21 | nt | 92 | 94 | 112 | nt
COCC(=O)n1nc(-c2ccc(Cl)cc2)nc1NCc1ccc(F)cc1 | 75 | 33* | 79 | 58 | 68
CCSC1=C(C#N)C2(CCCCC2)C(C#N)=C(N)N1 | 87 | 79 | 86 | 90 | 81
CCN1CCN(c2cc(C)c3cc(NC(=O)c4ccc(Br)o4)ccc3n2)CC1 | 9 | 41 | 43* | 4.5* | 8
CN(C)CCC(=O)c1ccc(Cl)cc1 | 108 | 19* | 91 | 89 | 93
CCCCC(=O)O[C@H]1CC[C@H]2[C@@H]3CCc4cc(O)ccc4[C@H]3CC[C@]12C | 63 | 1.1* | 85 | 8.9* | 53
Cc1[nH]nc2c1C(CCc1ccccc1)C(C#N)=C(N)O2 (stereo not drawn) | 94 | nt | 96 | 94 | 99
CC(=O)NC(c1ccco1)c1ccc2cccnc2c1O (stereo not drawn) | 6 | 43 | 2.2* | 4.6* | 5.1*
ClC(Cl)(c1nnnn1-c1ccccc1)c1nnnn1-c1ccccc1 | 1.9* | nt | nt | nt | 1.3*
SMILES | PTEN del growth | H69AR growth 86K | Lung fibro prol | HUVEC prolif 384 | HCT116 bCat-KO
CCOC(=O)N1CCN(C(=O)C(C)N(c2ccc(Oc3ccccc3)cc2)S(C)(=O)=O)CC1 (stereo not drawn) | 45 | 34* | nt | 111 | 49
CCCn1c(SCC(=O)Nc2ccccc2Oc2ccccc2)n[nH]c1=O | 95 | 52 | 102 | 103 | 92
C/C(=N\Nc1cc(Cl)nc(C)n1)c1ccc(Cl)c(Cl)c1 | 83 | nt | nt | nt | 90
Cc1cc(-n2[nH]c(C)c(C)c2=O)nc(-c2ccccc2O)n1 | 13 | 16* | 66 | 76 | 18
O=S(=O)(NCCOCC(F)(F)F)c1ccc2oc3ccccc3c2c1 | 80 | 92 | 109 | 88 | 86
O=C(CSc1nnc(Cc2ccccc2)o1)Nc1ccc2c(c1)OCO2 | 94 | 65 | 98 | 89 | 94
COc1ccccc1Nc1nc(N)nc(-c2oc3ccccc3c2C)n1 | 90 | 62 | 80 | 95 | 91
